Measurements: ChEMBL document CHEMBL4020721 (Eur J Med Chem, 2017)

Assays:
[1] = Intrinsic clearance in human liver microsomes assessed per mg protein at 1 uM preincubated for 5 mins followed by NADPH addition measured after 5 to 30 mins by LC-MS/MS analysis; format: ADME, microsome; conditions: read-out: CLH
Method in brief: (§1)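 Microsomes (0.5 mg/ml) with 1 µM compound were preincubated 5 min at 37°C in 100 mM phosphate buffer pH 7.4, then started with 1 mM NADPH. Samples were taken at 0, 5, 10 and 30 min, quenched with acetonitrile/tinidazole and run by LC-MS/MS. CLint = k / microsomal protein concentration. Midazolam was the positive control.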

NCI-H1993 = experiment: Growth inhibition of human NCI-H1993 cells after 72 hrs by CCK-8 assay; format: functional, cell-based; conditions: Homo sapiens, NCI-H1993, 72 h
[2] = Drug recovery in human liver microsomes at 1 uM measured after 30 mins by LC-MS/MS analysis; format: ADME, microsome; conditions: liver microsomes, read-out: Drug recovery
Method in brief: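 Liver microsomes (0.5 mg/ml) were incubated with 1 µM compound at 37°C in 100 mM phosphate buffer pH 7.4 without NADPH for 30 min. Reactions were quenched with acetonitrile/tinidazole internal standard and analysed by LC-MS/MS. Recovery (%) was taken from the compound/internal standard peak area ratio.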

[3] = Drug recovery in monkey liver microsomes at 1 uM measured after 30 mins by LC-MS/MS analysis
[4] = Intrinsic clearance in monkey liver microsomes assessed per mg protein at 1 uM preincubated for 5 mins followed by NADPH addition measured after 5 to 30 mins by LC-MS/MS analysis; conditions: for microsomal CLint at 1 µM: liver microsomes, read-out: CLH
[5] = Drug recovery in rat liver microsomes at 1 uM measured after 30 mins by LC-MS/MS analysis; format: ADME, microsome; conditions: liver microsomes, read-out: Drug recovery
SNU-5 = experiment: Growth inhibition of human SNU5 cells after 72 hrs by CCK-8 assay; format: functional, cell-based; conditions: Homo sapiens, SNU-5, 72 h
[6] = Intrinsic clearance in rat liver microsomes assessed per mg protein at 1 uM preincubated for 5 mins followed by NADPH addition measured after 5 to 30 mins by LC-MS/MS analysis; format: ADME, microsome; conditions: read-out: CLH; method in brief: as §1
[7] = biological target: Hepatocyte growth factor receptor (Homo sapiens, UniProt P08581); experiment: Inhibition of c-MET (unknown origin) using TK substrate-biotin peptide as substrate preincubated for 5 to 10 mins followed by ATP addition measured after 30 mins by HTRF assay
Chain of Hepatocyte growth factor receptor (P08581 whole entry): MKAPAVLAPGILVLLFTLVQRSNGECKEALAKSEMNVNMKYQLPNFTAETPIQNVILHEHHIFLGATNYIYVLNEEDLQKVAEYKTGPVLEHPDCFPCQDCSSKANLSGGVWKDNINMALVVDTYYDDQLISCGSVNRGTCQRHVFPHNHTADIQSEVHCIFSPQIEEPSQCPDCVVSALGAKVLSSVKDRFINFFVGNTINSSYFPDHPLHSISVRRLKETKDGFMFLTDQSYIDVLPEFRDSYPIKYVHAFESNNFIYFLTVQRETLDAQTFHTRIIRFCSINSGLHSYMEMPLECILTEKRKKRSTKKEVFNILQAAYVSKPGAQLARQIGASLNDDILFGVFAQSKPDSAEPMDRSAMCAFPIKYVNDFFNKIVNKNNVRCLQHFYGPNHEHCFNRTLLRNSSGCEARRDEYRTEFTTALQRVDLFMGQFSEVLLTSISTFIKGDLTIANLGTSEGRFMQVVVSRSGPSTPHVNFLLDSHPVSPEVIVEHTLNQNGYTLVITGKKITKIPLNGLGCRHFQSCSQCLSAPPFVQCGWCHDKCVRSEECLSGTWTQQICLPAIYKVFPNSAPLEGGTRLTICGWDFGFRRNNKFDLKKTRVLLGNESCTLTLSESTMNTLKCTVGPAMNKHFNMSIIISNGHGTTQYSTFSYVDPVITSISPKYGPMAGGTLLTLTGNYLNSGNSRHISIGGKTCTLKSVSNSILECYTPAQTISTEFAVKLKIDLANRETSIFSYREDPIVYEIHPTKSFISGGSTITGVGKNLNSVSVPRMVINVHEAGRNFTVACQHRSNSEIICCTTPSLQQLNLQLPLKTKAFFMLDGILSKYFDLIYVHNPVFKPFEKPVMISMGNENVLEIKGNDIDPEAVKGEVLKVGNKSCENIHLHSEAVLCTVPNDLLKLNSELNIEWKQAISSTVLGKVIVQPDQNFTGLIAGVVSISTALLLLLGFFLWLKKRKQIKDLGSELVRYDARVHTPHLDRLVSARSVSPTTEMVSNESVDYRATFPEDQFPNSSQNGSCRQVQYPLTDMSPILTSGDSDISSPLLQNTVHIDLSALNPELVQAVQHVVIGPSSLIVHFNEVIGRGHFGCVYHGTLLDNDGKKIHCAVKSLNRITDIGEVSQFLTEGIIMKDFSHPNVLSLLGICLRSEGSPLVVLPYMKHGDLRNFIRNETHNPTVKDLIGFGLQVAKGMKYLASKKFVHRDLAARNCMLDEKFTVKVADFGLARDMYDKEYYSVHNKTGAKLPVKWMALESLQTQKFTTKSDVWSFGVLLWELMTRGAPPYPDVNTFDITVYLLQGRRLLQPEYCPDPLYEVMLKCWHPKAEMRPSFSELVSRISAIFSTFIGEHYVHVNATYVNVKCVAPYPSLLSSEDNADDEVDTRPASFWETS

CYP2C9 [8] = biological target: T1, CYP2C9 (Homo sapiens, UniProt P11712); experiment: Time dependent irreversible inhibition of CYP2C9 in human liver microsomes at 10 uM preincubated with compound followed by NADPH addition by LC-MS/MS analysis; format: ADME; conditions: liver microsomes
T1 sequence (P11712 whole entry): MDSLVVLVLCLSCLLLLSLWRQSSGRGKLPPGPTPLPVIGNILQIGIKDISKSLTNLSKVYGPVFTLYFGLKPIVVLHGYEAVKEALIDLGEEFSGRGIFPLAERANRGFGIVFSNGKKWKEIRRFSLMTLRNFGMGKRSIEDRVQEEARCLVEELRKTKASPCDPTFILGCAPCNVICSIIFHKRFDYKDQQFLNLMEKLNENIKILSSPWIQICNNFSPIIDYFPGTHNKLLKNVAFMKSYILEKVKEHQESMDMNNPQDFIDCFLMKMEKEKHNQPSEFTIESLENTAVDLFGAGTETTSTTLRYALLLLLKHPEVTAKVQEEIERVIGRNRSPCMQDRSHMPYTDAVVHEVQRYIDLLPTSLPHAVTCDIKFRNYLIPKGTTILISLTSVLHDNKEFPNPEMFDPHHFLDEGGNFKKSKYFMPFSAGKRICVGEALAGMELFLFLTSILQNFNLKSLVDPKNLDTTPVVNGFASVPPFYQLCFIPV
Method in brief: (§2)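 HLM (0.2 mg/ml) with 10 µM compound were preincubated 0, 5, 10 or 20 min at 37°C with 1 mM NADPH or PBS. Substrate cocktail (halved concentrations) plus NADPH was then added for 10 min. Metabolites were measured by LC-MS/MS. Kobs is the slope of relative activity versus preincubation time.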

CYP3A4 [9] = biological target: T2, CYP3A4 (Homo sapiens, UniProt P08684); experiment: (§3) Reversible inhibition of CYP3A4 in human liver microsomes at 10 uM after 20 mins in presence of NADPH by LC-MS/MS analysis; format: ADME; conditions: liver microsomes
T2 sequence (P08684 whole entry): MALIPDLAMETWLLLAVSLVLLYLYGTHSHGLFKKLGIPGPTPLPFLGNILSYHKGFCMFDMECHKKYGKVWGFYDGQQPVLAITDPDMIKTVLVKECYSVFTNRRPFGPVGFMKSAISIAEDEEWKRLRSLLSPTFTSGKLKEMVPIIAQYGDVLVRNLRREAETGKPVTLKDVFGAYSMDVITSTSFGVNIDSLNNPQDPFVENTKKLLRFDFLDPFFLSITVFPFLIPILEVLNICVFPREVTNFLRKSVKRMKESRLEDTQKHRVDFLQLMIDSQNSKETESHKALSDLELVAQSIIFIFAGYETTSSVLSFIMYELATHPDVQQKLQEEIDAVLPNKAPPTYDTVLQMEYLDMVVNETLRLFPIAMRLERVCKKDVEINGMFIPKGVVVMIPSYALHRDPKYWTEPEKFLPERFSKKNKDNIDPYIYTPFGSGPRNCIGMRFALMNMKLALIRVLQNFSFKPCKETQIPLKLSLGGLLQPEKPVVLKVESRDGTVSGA

CYP2C9 [10] = biological target: T1, CYP2C9; experiment: (§4) Reversible inhibition of CYP2C9 in human liver microsomes at 10 uM after 20 mins by in presence of NADPH LC-MS/MS analysis; format: ADME; conditions: liver microsomes
CYP1A2 [11] = biological target: T3, CYP1A2 (Homo sapiens, UniProt P05177); experiment: Time dependent irreversible inhibition of CYP1A2 in human liver microsomes at 10 uM preincubated with compound followed by NADPH addition by LC-MS/MS analysis; format: ADME; conditions: liver microsomes; method in brief: as §2
T3 sequence (P05177 whole entry): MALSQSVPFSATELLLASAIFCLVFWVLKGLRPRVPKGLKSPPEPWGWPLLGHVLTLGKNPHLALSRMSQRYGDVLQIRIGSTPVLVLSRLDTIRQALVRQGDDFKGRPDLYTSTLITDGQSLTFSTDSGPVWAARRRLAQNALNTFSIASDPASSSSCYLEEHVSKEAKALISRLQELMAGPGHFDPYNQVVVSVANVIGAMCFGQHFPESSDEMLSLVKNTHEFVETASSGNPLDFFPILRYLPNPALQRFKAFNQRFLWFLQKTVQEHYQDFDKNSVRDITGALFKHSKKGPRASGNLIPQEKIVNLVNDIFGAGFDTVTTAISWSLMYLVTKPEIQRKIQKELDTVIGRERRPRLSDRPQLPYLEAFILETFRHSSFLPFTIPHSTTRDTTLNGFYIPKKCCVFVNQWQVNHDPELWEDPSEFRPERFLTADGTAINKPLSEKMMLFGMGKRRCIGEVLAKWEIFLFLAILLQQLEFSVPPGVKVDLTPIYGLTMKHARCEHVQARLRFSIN

CYP2D6 [12] = biological target: T4, CYP2D6 (Homo sapiens, UniProt P10635); experiment: Reversible inhibition of CYP2D6 in human liver microsomes at 10 uM after 20 mins in presence of NADPH by LC-MS/MS analysis; format: ADME; conditions: liver microsomes
T4 sequence (P10635 whole entry): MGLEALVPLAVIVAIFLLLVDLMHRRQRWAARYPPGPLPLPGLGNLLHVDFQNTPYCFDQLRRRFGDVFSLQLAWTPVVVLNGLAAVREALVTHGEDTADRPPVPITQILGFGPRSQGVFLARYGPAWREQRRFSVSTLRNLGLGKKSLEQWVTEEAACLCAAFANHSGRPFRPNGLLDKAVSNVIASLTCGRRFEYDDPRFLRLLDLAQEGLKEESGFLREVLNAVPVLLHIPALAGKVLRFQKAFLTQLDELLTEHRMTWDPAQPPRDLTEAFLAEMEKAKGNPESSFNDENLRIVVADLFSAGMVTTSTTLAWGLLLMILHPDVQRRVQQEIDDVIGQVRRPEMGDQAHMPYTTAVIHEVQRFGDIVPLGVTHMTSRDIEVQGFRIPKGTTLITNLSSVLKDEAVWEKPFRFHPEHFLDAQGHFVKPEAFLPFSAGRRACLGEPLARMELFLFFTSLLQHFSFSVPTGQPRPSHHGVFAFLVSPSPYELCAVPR

CYP3A4 [13] = biological target: T2, CYP3A4; experiment: (§5) Time dependent irreversible inhibition of CYP3A4 in human liver microsomes at 10 uM preincubated with compound followed by NADPH addition by LC-MS/MS analysis; format: ADME; conditions: liver microsomes; method in brief: as §2
CYP2C19 [14] = biological target: T5, CYP2C19 (Homo sapiens, UniProt P33261); experiment: (§6) Reversible inhibition of CYP2C19 in human liver microsomes at 10 uM after 20 mins in presence of NADPH by LC-MS/MS analysis; format: ADME; conditions: liver microsomes
T5 sequence (P33261 whole entry): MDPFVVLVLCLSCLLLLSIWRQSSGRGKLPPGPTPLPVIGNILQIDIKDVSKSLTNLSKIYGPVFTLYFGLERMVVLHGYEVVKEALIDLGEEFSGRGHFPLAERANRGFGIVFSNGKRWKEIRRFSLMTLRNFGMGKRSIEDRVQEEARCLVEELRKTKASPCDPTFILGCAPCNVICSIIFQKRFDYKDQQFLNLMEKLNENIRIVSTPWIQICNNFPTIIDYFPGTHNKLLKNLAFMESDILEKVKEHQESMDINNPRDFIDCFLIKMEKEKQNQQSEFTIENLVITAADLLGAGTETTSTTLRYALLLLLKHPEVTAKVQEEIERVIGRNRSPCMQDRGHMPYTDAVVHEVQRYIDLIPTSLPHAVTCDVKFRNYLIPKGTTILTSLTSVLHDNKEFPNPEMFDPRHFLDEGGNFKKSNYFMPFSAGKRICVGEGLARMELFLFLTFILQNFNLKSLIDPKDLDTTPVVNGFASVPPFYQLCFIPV

CYP2D6 [15] = biological target: T4, CYP2D6; experiment: Time dependent irreversible inhibition of CYP2D6 in human liver microsomes at 10 uM preincubated with compound followed by NADPH addition by LC-MS/MS analysis; format: ADME; conditions: liver microsomes; method in brief: as §2
CYP2C19 [16] = biological target: T5, CYP2C19; experiment: Time dependent irreversible inhibition of CYP2C19 in human liver microsomes at 10 uM preincubated with compound followed by NADPH addition by LC-MS/MS analysis; format: ADME; method in brief: as §2
CYP1A2 [17] = biological target: T3, CYP1A2; experiment: Reversible inhibition of CYP1A2 in human liver microsomes at 10 uM after 20 mins in presence of NADPH by LC-MS/MS analysis; format: ADME
Cytochrome P450 3A4 [18] = biological target: T6, Cytochrome P450 3A4 (Homo sapiens, UniProt P08684); experiment: as §3; format: ADME; conditions: microsomes, 20 min, 10 µM
T6 sequence (P08684 whole entry): as the sequence (P08684 whole entry) above

Cytochrome P450 2C9 = Cytochrome P450 2C9 (Homo sapiens, UniProt P11712); experiment: as §4; format: ADME; conditions: microsomes, 20 min, 10 µM
Chain of Cytochrome P450 2C9 (P11712 whole entry): as the sequence (P11712 whole entry) above

Cytochrome P450 2C19 = Cytochrome P450 2C19 (Homo sapiens, UniProt P33261); experiment: as §6; format: ADME; conditions: microsomes, 20 min, 10 µM
Chain of Cytochrome P450 2C19 (P33261 whole entry): as the sequence (P33261 whole entry) above

Cytochrome P450 3A4 [19] = biological target: T6, Cytochrome P450 3A4; experiment: as §5; format: ADME; conditions: microsomes, 10 µM; method in brief: as §2

| microsomal CLint at 1 µM [1] [µL/min/mg] | IC50 (NCI-H1993) [nM] | remaining at 0.5 h, 1 µM [2] [%] | remaining at 0.5 h, 1 µM [3] [%] | microsomal CLint at 1 µM [4] [µL/min/mg] | remaining at 0.5 h, 1 µM [5] [%] | IC50 (SNU-5) [nM] | microsomal CLint at 1 µM [6] [µL/min/mg] | inhibition at 10 µM (CYP2C9 [8]) [%] | inhibition at 10 µM (CYP1A2 [11]) [%] | inhibition at 10 µM (CYP3A4 [13]) [%] | inhibition at 10 µM (CYP2D6 [15]) [%] | inhibition at 10 µM (CYP2C19 [16]) [%] | SMILES | also measured |
| --- | --- | --- | --- | --- | --- | --- | --- | --- | --- | --- | --- | --- | --- | --- |
| 15 | 4.2 | 104 | 93 | 119 | 97 | 3.7 | 57 | – | – | – | – | – | CNC(=O)c1ccc(-c2cnc3nnn(C(C)c4ccc5ncc(-c6ccc(F)cc6)cc5c4)c3n2)cc1F (stereo unspecified) | – |
| – | 3.5 | – | – | – | – | 7.2 | – | – | – | – | – | – | CC(c1c(F)cc2ncc(-c3ccc(F)cc3)cc2c1F)n1nnc2ncc(-c3ccncc3)nc21 (stereo unspecified) | – |
| – | – | – | – | – | – | – | – | – | – | – | – | – | CC(c1ccc2nc(-c3cnn(C)c3)ccc2c1)n1nnc2ncc(-c3ccc(N)cc3)nc21 (stereo unspecified) | IC50 [7]: > 100 nM |
| 5 | 1.1 | 116 | 69 | 24 | 111 | 0.6 | 12 | < 50 | < 50 | < 50 | < 50 | < 50 | CNC(=O)c1ccc(-c2cnc3nnn(C(C)c4cc5cc(-c6cnn(C)c6)cnc5cc4F)c3n2)cc1F (stereo unspecified) | inhibition at 20 min, 10 µM (CYP3A4 [9]): < 50%; inhibition at 20 min, 10 µM (CYP2C9 [10]): < 50%; inhibition at 20 min, 10 µM (CYP2D6 [12]): < 50%; inhibition at 20 min, 10 µM (CYP2C19 [14]): < 50%; inhibition at 20 min, 10 µM (CYP1A2 [17]): < 50% |
| 22 | 0.9 | 104 | 90 | 78 | 94 | 1.2 | 61 | < 50 | < 50 | < 50 | < 50 | < 50 | CC(c1ccc2ncc(-c3cnn(C)c3)cc2c1)n1nnc2ncc(-c3ccncc3)nc21 (stereo unspecified) | inhibition (INH) (Cytochrome P450 3A4 [18]): Active |
| – | 4.1 | – | – | – | – | 2 | – | – | – | – | – | – | CC(c1cc2cc(-c3ccc(F)cc3)cnc2cc1F)n1nnc2ncc(-c3cnn(C)c3)nc21 (stereo unspecified) | – |
| 4 | 3.2 | 113 | 103 | 49 | 106 | 2.5 | 55 | < 50 | < 50 | < 50 | < 50 | < 50 | CC(c1cc2cc(-c3cnn(C)c3)cnc2cc1F)n1nnc2ncc(-c3ccncc3)nc21 (stereo unspecified) | inhibition (INH) (Cytochrome P450 3A4 [18]): Active; inhibition (INH) (Cytochrome P450 2C9): Active; inhibition (INH) (Cytochrome P450 2C19): Active |
| – | – | – | – | – | – | – | – | – | – | – | – | – | CC(c1ccc2nc(-c3cnn(C)c3)ccc2c1)n1nnc2ncc(-c3cnn(C)c3)nc21 (stereo unspecified) | IC50 [7]: > 100 nM |
| 16 | 1.2 | 105 | 109 | 112 | 97 | 2.2 | 28 | – | – | – | – | – | CC(c1ccc2ncc(-c3ccc(F)cc3)cc2c1)n1nnc2ncc(-c3cnn(C)c3)nc21 (stereo unspecified) | – |
| – | 2.6 | – | – | – | – | 2.2 | – | – | – | – | – | – | CC(c1c(F)cc2ncc(-c3ccc(F)cc3)cc2c1F)n1nnc2ncc(-c3cnn(C)c3)nc21 (stereo unspecified) | – |
| 17 | 0.8 | 91 | 75 | 86 | 94 | 1.3 | 22 | – | – | – | – | – | CC(c1c(F)cc2ncc(-c3cnn(C)c3)cc2c1F)n1nnc2ncc(-c3cnn(C)c3)nc21 (stereo unspecified) | inhibition (INH) (Cytochrome P450 2C9): Active; TDI (Cytochrome P450 3A4 [19]): Active; inhibition (INH) (Cytochrome P450 2C19): Active |
| – | 3.6 | – | – | – | – | 6.8 | – | – | – | – | – | – | CC(c1cc2cc(-c3ccc(F)cc3)cnc2cc1F)n1nnc2ncc(-c3ccncc3)nc21 (stereo unspecified) | – |
| – | 0.2 | 105 | 108 | 16 | 104 | 1.8 | 6 | < 50 | < 50 | < 50 | < 50 | < 50 | CC(c1ccc2ncc(-c3cnn(C)c3)cc2c1)n1nnc2ncc(-c3cnn(CCO)c3)nc21 (stereo unspecified) | inhibition (INH) (Cytochrome P450 2C9): Active; inhibition (INH) (Cytochrome P450 2C19): Active |
| 8 | 0.8 | 98 | 102 | 43 | 97 | 1.3 | 20 | < 50 | < 50 | < 50 | < 50 | < 50 | CC(c1c(F)cc2ncc(-c3cnn(C)c3)cc2c1F)n1nnc2ncc(-c3cnn(CCO)c3)nc21 (stereo unspecified) | inhibition (INH) (Cytochrome P450 2C9): Active; inhibition (INH) (Cytochrome P450 2C19): Active |
| 8 | – | 92 | 1 | – | 79 | – | 49 | – | – | – | – | – | C[C@@H](c1cc2cccnc2cc1F)n1cnc2ncc(-c3cnn(C)c3)nc21 | CLH ([4]; microsomes, 1 µM): Nd(Unstable) |
| 14 | 8.7 | 105 | 97 | 65 | 91 | 7 | 56 | – | – | – | – | – | CC(c1ccc2ncc(-c3ccc(F)cc3)cc2c1)n1nnc2ncc(-c3ccncc3)nc21 (stereo unspecified) | – |
| 1 | 0.5 | 115 | 97 | 16 | 114 | 0.6 | 5 | < 50 | < 50 | < 50 | < 50 | < 50 | CNC(=O)c1ccc(-c2cnc3nnn(C(C)c4ccc5ncc(-c6cnn(C)c6)cc5c4)c3n2)cc1F (stereo unspecified) | inhibition (INH) (Cytochrome P450 3A4 [18]): Active |
| 5 | – | 92 | 95 | 187 | 95 | 0.9 | 48 | < 50 | < 50 | < 50 | < 50 | < 50 | CNC(=O)c1ccc(-c2cnc3nnn(C(C)c4c(F)cc5ncc(-c6cnn(C)c6)cc5c4F)c3n2)cc1F (stereo unspecified) | inhibition (INH) (Cytochrome P450 2C9): Active; inhibition (INH) (Cytochrome P450 2C19): Active |
